From ChEMBL document CHEMBL3576819, “Design, synthesis, biological evaluation and molecular docking studies of phenylpropanoid derivatives as potent anti-hepatitis B virus agents” (Eur J Med Chem, 2015)

What was measured:
Hepatitis B virus [1] = assay: Antiviral activity against Hepatitis B virus infected in human HepG2.2.15 cells assessed as inhibition of HBsAg secretion at 75 uM after 6 days by ELISA; format: functional; details: HepG2 2.2.15, 144 h
Summary of the method: (§1)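 HepG2.2.15 cells (MEM, 10% FBS, 380 µg/ml G418) seeded at 1×10^5 cells/ml, held 24 h at 37 °C, then treated with various drug concentrations; medium with drug renewed every 3 d for up to 9 d. Culture medium sampled on days 3, 6 and 9, stored at -20 °C, and assayed for secreted antigen. Lamivudine as positive control; IC50 = 50% inhibition of secretion; means of at least two experiments.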

Hepatitis B virus [2] = assay: Antiviral activity against Hepatitis B virus infected in human HepG2.2.15 cells assessed as inhibition of HBsAg secretion at 150 uM after 3 days by ELISA; format: functional; details: HepG2 2.2.15, 72 h; summary of the method: as §1
Hepatitis B virus [3] = assay: Antiviral activity against Hepatitis B virus infected in human HepG2.2.15 cells assessed as inhibition of HBsAg secretion at 300 uM after 9 days by ELISA; format: functional; details: HepG2 2.2.15, 216 h; summary of the method: as §1
Hepatitis B virus [4] = assay: Antiviral activity against Hepatitis B virus infected in human HepG2.2.15 cells assessed as inhibition of HBsAg secretion at 150 uM after 6 days by ELISA; format: functional; details: HepG2 2.2.15, 144 h; summary of the method: as §1
Hepatitis B virus [5] = assay: Antiviral activity against Hepatitis B virus infected in human HepG2.2.15 cells assessed as inhibition of HBsAg secretion at 37.5 uM after 9 days by ELISA; format: functional; details: HepG2 2.2.15, 216 h; summary of the method: as §1
Hepatitis B virus [6] = assay: Antiviral activity against Hepatitis B virus infected in human HepG2.2.15 cells assessed as cell survival at 150 uM after 9 days (reference value: 100%); format: functional; details: HepG2 2.2.15, 216 h
Summary of the method: (§2)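 HepG2.2.15 cells (MEM, 10% FBS, 380 µg/ml G418, 37 °C, 5% CO2) seeded at 1×10^5 cells/ml, cultured 24 h, then exposed to various drug concentrations; drug-containing medium renewed every 3 d. OD read at 450 nm after 9 days; percent cell death calculated; CC50 = concentration killing 50% of cells. Means of at least two experiments.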

Hepatitis B virus [7] = assay: Antiviral activity against Hepatitis B virus infected in human HepG2.2.15 cells assessed as inhibition of HBeAg secretion at 75 uM after 6 days by ELISA; format: functional; details: HepG2 2.2.15, 144 h; summary of the method: as §1
Hepatitis B virus [8] = assay: Antiviral activity against Hepatitis B virus infected in human HepG2.2.15 cells assessed as inhibition of HBsAg secretion at 75 uM after 9 days by ELISA; format: functional; details: HepG2 2.2.15, 216 h; summary of the method: as §1
[9] = Selectivity index, ratio of CC50 for human HepG2.2.15 cells to IC50 for Hepatitis B virus infected in human HepG2.2.15 cells assessed as inhibition of HBeAg secretion; format: functional
Summary of the method: (§3)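 Selectivity index computed as CC50/IC50, with CC50 from cell death of HepG2.2.15 cells after 9 days of treatment (OD 450 nm) and IC50 from 50% inhibition of HBeAg or HBsAg secretion in the same cells; medium with drug renewed every 3 d.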

Hepatitis B virus [10] = assay: Antiviral activity against Hepatitis B virus infected in human HepG2.2.15 cells assessed as inhibition of HBeAg secretion by ELISA; format: functional, organism-based; details: HepG2 2.2.15; summary of the method: as §1
[11] = Selectivity index, ratio of CC50 for human HepG2.2.15 cells to IC50 for Hepatitis B virus infected in human HepG2.2.15 cells assessed as inhibition of HBsAg secretion; format: functional; summary of the method: as §3
Hepatitis B virus [12] = assay: Antiviral activity against Hepatitis B virus infected in human HepG2.2.15 cells assessed as inhibition of HBeAg secretion at 37.5 uM after 9 days by ELISA; format: functional; details: HepG2 2.2.15, 216 h; summary of the method: as §1
Hepatitis B virus [13] = assay: Antiviral activity against Hepatitis B virus infected in human HepG2.2.15 cells assessed as inhibition of HBsAg secretion by ELISA; format: functional, organism-based; details: HepG2 2.2.15; summary of the method: as §1
Hepatitis B virus [14] = assay: Antiviral activity against Hepatitis B virus infected in human HepG2.2.15 cells assessed as inhibition of HBeAg secretion at 300 uM after 9 days by ELISA; format: functional; details: HepG2 2.2.15, 216 h; summary of the method: as §1
Hepatitis B virus [15] = assay: Antiviral activity against Hepatitis B virus infected in human HepG2.2.15 cells assessed as inhibition of HBsAg secretion at 75 uM after 3 days by ELISA; format: functional; details: HepG2 2.2.15, 72 h; summary of the method: as §1
Hepatitis B virus [16] = assay: Antiviral activity against Hepatitis B virus infected in human HepG2.2.15 cells assessed as inhibition of HBeAg secretion at 75 uM after 9 days by ELISA; format: functional; details: HepG2 2.2.15, 216 h; summary of the method: as §1
Hepatitis B virus [17] = assay: Antiviral activity against Hepatitis B virus infected in human HepG2.2.15 cells assessed as cell survival at 37.5 uM after 9 days (reference value: 100%); format: functional; details: HepG2 2.2.15, 216 h; summary of the method: as §2
Hepatitis B virus [18] = assay: Antiviral activity against Hepatitis B virus infected in human HepG2.2.15 cells assessed as inhibition of HBeAg secretion at 300 uM after 6 days by ELISA; format: functional; details: HepG2 2.2.15, 144 h; summary of the method: as §1
Hepatitis B virus [19] = assay: Antiviral activity against Hepatitis B virus infected in human HepG2.2.15 cells assessed as inhibition of HBeAg secretion at 150 uM after 3 days by ELISA; format: functional; details: HepG2 2.2.15, 72 h; summary of the method: as §1
Hepatitis B virus [20] = assay: Antiviral activity against Hepatitis B virus infected in human HepG2.2.15 cells assessed as inhibition of HBeAg secretion at 37.5 uM after 3 days by ELISA; format: functional; details: HepG2 2.2.15, 72 h; summary of the method: as §1
Hepatitis B virus [21] = assay: Antiviral activity against Hepatitis B virus infected in human HepG2.2.15 cells assessed as inhibition of HBeAg secretion at 150 uM after 6 days by ELISA; format: functional; details: HepG2 2.2.15, 144 h; summary of the method: as §1
Hepatitis B virus [22] = assay: Antiviral activity against Hepatitis B virus infected in human HepG2.2.15 cells assessed as cell survival at 75 uM after 9 days (reference value: 100%); format: functional; details: HepG2 2.2.15, 216 h; summary of the method: as §2
Hepatitis B virus [23] = assay: Antiviral activity against Hepatitis B virus infected in human HepG2.2.15 cells assessed as inhibition of HBsAg secretion at 37.5 uM after 6 days by ELISA; format: functional; details: HepG2 2.2.15, 144 h; summary of the method: as §1
Hepatitis B virus [24] = assay: Antiviral activity against Hepatitis B virus infected in human HepG2.2.15 cells assessed as inhibition of HBeAg secretion at 75 uM after 3 days by ELISA; format: functional; details: HepG2 2.2.15, 72 h; summary of the method: as §1
Hepatitis B virus [25] = assay: Antiviral activity against Hepatitis B virus infected in human HepG2.2.15 cells assessed as inhibition of HBsAg secretion at 150 uM after 9 days by ELISA; format: functional; details: HepG2 2.2.15, 216 h; summary of the method: as §1
Hepatitis B virus [26] = assay: Antiviral activity against Hepatitis B virus infected in human HepG2.2.15 cells assessed as inhibition of HBsAg secretion at 300 uM after 3 days by ELISA; format: functional; details: HepG2 2.2.15, 72 h; summary of the method: as §1
Hepatitis B virus [27] = assay: Antiviral activity against Hepatitis B virus infected in human HepG2.2.15 cells assessed as inhibition of HBeAg secretion at 37.5 uM after 6 days by ELISA; format: functional; details: HepG2 2.2.15, 144 h; summary of the method: as §1
Hepatitis B virus [28] = assay: Antiviral activity against Hepatitis B virus infected in human HepG2.2.15 cells assessed as cell survival at 300 uM after 9 days (reference value: 100%); format: functional; details: HepG2 2.2.15, 216 h; summary of the method: as §2
Hepatitis B virus [29] = assay: Antiviral activity against Hepatitis B virus infected in human HepG2.2.15 cells assessed as inhibition of HBeAg secretion at 150 uM after 9 days by ELISA; format: functional; details: HepG2 2.2.15, 216 h; summary of the method: as §1
[30] = Cytotoxicity against human HepG2.2.15 cells assessed as cell death after 9 days by MTT assay; format: cell-based, HepG2 2.2.15; summary of the method: as §2
Hepatitis B virus [31] = assay: Antiviral activity against Hepatitis B virus infected in human HepG2.2.15 cells assessed as inhibition of HBeAg secretion at 300 uM after 3 days by ELISA; format: functional; details: HepG2 2.2.15, 72 h; summary of the method: as §1
Hepatitis B virus [32] = assay: Antiviral activity against Hepatitis B virus infected in human HepG2.2.15 cells assessed as inhibition of HBsAg secretion at 300 uM after 6 days by ELISA; format: functional; details: HepG2 2.2.15, 144 h; summary of the method: as §1
Hepatitis B virus [33] = assay: Antiviral activity against Hepatitis B virus infected in human HepG2.2.15 cells assessed as inhibition of HBsAg secretion at 37.5 uM after 3 days by ELISA; format: functional; details: HepG2 2.2.15, 72 h; summary of the method: as §1

Row | SMILES | inhibition at 75 µM (Hepatitis B virus [1]) [%] | inhibition at 150 µM (Hepatitis B virus [2]) [%] | inhibition at 300 µM (Hepatitis B virus [3]) [%] | inhibition at 150 µM (Hepatitis B virus [4]) [%] | inhibition at 37.5 µM (Hepatitis B virus [5]) [%] | viability at 150 µM (Hepatitis B virus [6]) [%] | inhibition at 75 µM (Hepatitis B virus [7]) [%] | inhibition at 75 µM (Hepatitis B virus [8]) [%] | Ratio CC50/IC50 [9] | IC50 (Hepatitis B virus [10]) [µM] | Ratio CC50/IC50 [11] | inhibition at 37.5 µM (Hepatitis B virus [12]) [%] | IC50 (Hepatitis B virus [13]) [µM] | inhibition at 300 µM (Hepatitis B virus [14]) [%] | inhibition at 75 µM (Hepatitis B virus [15]) [%] | inhibition at 75 µM (Hepatitis B virus [16]) [%] | viability at 37.5 µM (Hepatitis B virus [17]) [%] | inhibition at 300 µM (Hepatitis B virus [18]) [%] | inhibition at 150 µM (Hepatitis B virus [19]) [%] | inhibition at 37.5 µM (Hepatitis B virus [20]) [%] | also measured
1 | COc1ccc(/C=C/C(=O)O/N=C/c2ccccn2)cc1OC | 19.5 | 10.8 | 61.3 | 26.8 | 19.8 | 102 | 32.9 | 36.7 | 3.37 | 162 | 3.59 | 27 | 152 | 59.2 | 2.54 | 40.3 | 107 | 56.9 | 36.7 | 19.3 | inhibition at 150 µM (Hepatitis B virus [21]): 47.4%; viability at 75 µM (Hepatitis B virus [22]): 104%; inhibition at 37.5 µM (Hepatitis B virus [23]): 11.2%; inhibition at 75 µM (Hepatitis B virus [24]): 27.7%; inhibition at 150 µM (Hepatitis B virus [25]): 54.5%; inhibition at 300 µM (Hepatitis B virus [26]): 13.3%; inhibition at 37.5 µM (Hepatitis B virus [27]): 24.7%; viability at 300 µM (Hepatitis B virus [28]): 99.5%; inhibition at 150 µM (Hepatitis B virus [29]): 48.4%; CC50 at 216 h [30]: 545 µM; inhibition at 300 µM (Hepatitis B virus [31]): 50.4%; inhibition at 300 µM (Hepatitis B virus [32]): 32.8%
2 | COc1cc(/C=C/C(=O)O/N=C/c2cccs2)cc2c1OCO2 | 37.4 | 46.6 | 77.9 | 50.7 | 29.7 | 97.5 | 33.8 | 56.1 | 6.47 | 105 | 9.1 | 29.2 | 74.4 | 65.8 | 35.5 | 48.9 | 119 | 51.1 | 33.8 | 12.7 | inhibition at 37.5 µM (Hepatitis B virus [33]): 19.1%; inhibition at 150 µM (Hepatitis B virus [21]): 40%; viability at 75 µM (Hepatitis B virus [22]): 107%; inhibition at 37.5 µM (Hepatitis B virus [23]): 23.3%; inhibition at 75 µM (Hepatitis B virus [24]): 25.6%; inhibition at 150 µM (Hepatitis B virus [25]): 68.2%; inhibition at 300 µM (Hepatitis B virus [26]): 59.3%; inhibition at 37.5 µM (Hepatitis B virus [27]): 16.1%; viability at 300 µM (Hepatitis B virus [28]): 95.6%; inhibition at 150 µM (Hepatitis B virus [29]): 57.9%; CC50 at 216 h [30]: 677 µM; inhibition at 300 µM (Hepatitis B virus [31]): 41.9%; inhibition at 300 µM (Hepatitis B virus [32]): 67.3%
